Data from ChEMBL document CHEMBL4665779, “Novel 2-Substituted 3-Hydroxy-1,6-dimethylpyridin-4(1H)-ones as Dual-Acting Biofilm Inhibitors of Pseudomonas aeruginosa” (J Med Chem, 2020).
The source made the active and inactive calls. No cut-off for these calls is given here.

Columns and labels:
Pseudomonas aeruginosa [1] = experiment: Inhibition of biofilm formation in multidrug resistant Pseudomonas aeruginosa FB at 10 uM relative to control; assay type: functional
[2] = system: Pseudomonas aeruginosa PAO1; experiment: Induction of iron chelation in Pseudomonas aeruginosa PAO1 assessed as increase in iron deficiency by measuring change in total ferric ion concentration at 2.5 uM by inductively coupled plasma mass spectrometry (reference value: 1.91 +/- 0.8 uM)
Method in brief: (§1)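 PAO1 (OD600 0.05) was diluted 1:100 into ABTGC medium and grown 24 h at 37 °C with shaking, with compound; DFP at 20 μM was the reference. Pellets were washed twice in HEPES and lysed with lysozyme in 50 mM HEPES plus sonication for 30 min. Lysates were digested with 1 M nitric acid, centrifuged, and analysed by ICP-MS. Mean ± SD, triplicate.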

[3] = system: Pseudomonas aeruginosa PAO1; experiment: Induction of iron chelation in Pseudomonas aeruginosa PAO1 assessed as increase in iron deficiency by measuring change in total ferric ion concentration at 10 uM by inductively coupled plasma mass spectrometry (reference value: 1.91 +/- 0.8 uM); method in brief: as §1
Pseudomonas aeruginosa [4] = experiment: Inhibition of biofilm formation in multidrug resistant Pseudomonas aeruginosa FB at 2.5 uM relative to control; assay type: functional
[5] = system: Pseudomonas aeruginosa PAO1; experiment: Inhibition of quorum sensing system rhl in Pseudomonas aeruginosa PAO1 assessed as reduction in rhamnolipid production by orcinol assay; conditions: dose microM 1.25-20
Method in brief: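 An overnight culture was diluted 1:100 into a defined minimal medium (0.6% glycerol, 25 μM FeSO4) with compound at 1.25–20 μM and grown 24 h at 37 °C with shaking. Supernatant was ether-extracted twice, dried, resuspended in water, and reacted with 0.19% orcinol in 50% H2SO4 at 80 °C for 30 min. A421 was read and normalized to OD600.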

[6] = system: Pseudomonas aeruginosa PA14; experiment: Inhibition of quorum sensing system PQS in Pseudomonas aeruginosa PA14 assessed as reduction in pyocyanin production measured after 48 hrs; conditions: dose microM 1.25-20, time 48.0 hrs
Method in brief: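 PA14 culture standardized to OD600 0.05 was diluted 100-fold in LB and grown 48 h at 37 °C with shaking, with compound at 1.25–20 μM. Cleared supernatant was extracted with chloroform (4:1), then back-extracted into 0.2 M HCl. A520 was read and normalized to final OD600.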

Pseudomonas aeruginosa [7] = experiment: Inhibition of biofilm formation in multidrug resistant Pseudomonas aeruginosa 1129 at 20 uM relative to control; assay type: functional
Pseudomonas aeruginosa [8] = experiment: Antibacterial activity against Pseudomonas aeruginosa infected in human L02 assessed as cell survival at 20 uM pretreated for 24 hrs followed by cell addition and measured 4 hrs post-infection by MTT assay (reference value: 40.7%); assay type: functional; conditions: time 28 hrs
[9] = Growth inhibition of Pseudomonas aeruginosa PAO1 at 1.25 to 20 uM measured after 10 hrs in ABTGC media; conditions: dose 1.25-20 µM
[10] = system: Pseudomonas aeruginosa PAO1; experiment: Induction of iron chelation in Pseudomonas aeruginosa PAO1 assessed as increase in iron deficiency by measuring ferric ion concentration inductively coupled plasma mass spectrometry; conditions: dose microM 1.25-20; method in brief: as §1
Pseudomonas aeruginosa [11] = experiment: Antibacterial activity against Pseudomonas aeruginosa infected in African green monkey Vero cells assessed as cell survival at 20 uM pretreated for 24 hrs followed by cell addition and measured 4 hrs post-infection by MTT assay (reference value: 41.5%); assay type: functional; conditions: time 28 hrs
[12] = Metal chelating activity assessed as negative logarithm of total free ferric ion concentration in a solution under biological conditions
Method in brief: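 Fluorescence competition with CP645 (6 μM), quenched by Fe-NTA (2 μM) for 30 min before compound (60 μM) was added in Chelex-treated MOPS. Fluorescence was read after 48 h, with DFP as reference. pFe(III) was calculated from relative fluorescence as % = 11.743 pFe(III) − 169. Mean of three determinations.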

Pseudomonas aeruginosa [13] = experiment: Antibiofilm activity against Pseudomonas aeruginosa PAO1 assessed as reduction in biofilm mass after 24 hrs by microtiter plate assay; assay type: functional, organism-based; conditions: dose microM 1.25-20, time 24.0 hrs
Method in brief: (§2)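 PAO1 (OD600 0.05) was cultured in ABTGC medium at 37 °C for 24 h with compound (1.25–20 μM for the dose series). Wells were PBS-washed three times, methanol-fixed for 30 min, air-dried, and stained with 0.1% crystal violet for 30 min. Stain was solubilized in 33% acetic acid and read at 570 nm. Compound stocks were […]. Run in triplicate.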

Pseudomonas aeruginosa [14] = experiment: Inhibition of biofilm formation in multidrug resistant Pseudomonas aeruginosa 1129 at 10 uM relative to control; assay type: functional
[15] = Inhibition of GFP (unknown origin) at 1.25 to 20 uM by measuring fluorescence intensity every 15 mins for 12 hrs by microtiter plate reader assay; conditions: dose microM 1.25-20, time 12.0 hrs
Method in brief: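 PAO1-gfp, PAO1-lasB-gfp, PAO1-rhlA-gfp or PAO1-pqsA-gfp reporters were grown overnight in LB, then diluted in ABTGC medium to OD600 0.02, with compound at 1.25–20 μM. Controls were 0.1% DMSO and a blank. OD600 and GFP fluorescence (ex 485/em 535 nm) were read every 15 min for at least 12 h at 37 °C; triplicate.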

Pseudomonas aeruginosa [16] = experiment: Antibiofilm activity against Pseudomonas aeruginosa PAO1 assessed as inhibition of biofilm formation at 20 uM after 24 hrs by crystal violet staining based assay relative to control; assay type: functional; method in brief: as §2
Pseudomonas aeruginosa [17] = experiment: Antibiofilm activity against Pseudomonas aeruginosa PAO1 assessed as reduction in biofilm mass at 1.25 uM after 24 hrs by microtiter plate assay relative to control; assay type: functional; design: scale not given: the % may be the effect or the level left; method in brief: as §2
Pseudomonas aeruginosa [18] = experiment: Inhibition of twitching motility in Pseudomonas aeruginosa PAO1 assessed at 1.25 to 20 uM measured after 16 hrs; assay type: functional; conditions: dose microM 1.25-20, time 16.0 hrs
Method in brief: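 Plates of LB with 1% agar, 0.5% casamino acids and 0.5% glucose contained compound at 0–20 μM. After drying 1 h, 1 μL PAO1 (OD600 1) was inoculated at the plate bottom and incubated 16 h at 37 °C. Three independent experiments.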

Pseudomonas aeruginosa [19] = experiment: Inhibition of biofilm formation in multidrug resistant Pseudomonas aeruginosa 1121 at 20 uM relative to control; assay type: functional
Vero = experiment: Cytotoxicity against African green monkey Vero cells assessed as reduction in cell viability up to 50 uM after 16 hrs by MTT assay; assay type: cell-based; conditions: chlorocebus sabaeus
Method in brief: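 Vero or LO2 cells were seeded at 5000–15000 cells/well for 16 h, PBS-washed, then exposed to compound in DMEM at 37 °C and 5% CO2 for 16 h. MTT (20 μL of 5 mg/mL) was added for 3 h, and formazan was dissolved in DMSO and read at 570 nm. Triplicate; mean ± SD.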

[20] = system: Pseudomonas aeruginosa PAO1; experiment: Induction of iron chelation in Pseudomonas aeruginosa PAO1 assessed as increase in intracellular pyoverdin level at 1.25 to 20 uM in presence of 50 uM FeCl3 by fluorescence microplate reader assay; assay type: cell-based; conditions: dose microM 1.25-20
Method in brief: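 PAO1 overnight LB culture was diluted in ABTGC medium to OD600 0.02 ([…]), with compound at 0–20 μM, in medium containing 10 or 50 μM FeCl3. Plates were kept at 37 °C in a plate reader recording OD600, pyoverdine fluorescence (ex 400/em 447 nm) and pyochelin fluorescence (ex 350/em 430 nm). Triplicate.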

Question: For `CCCCCCC(=O)NCc1c(O)c(=O)cc(C)n1C`, which inhibition at 10 µM (Pseudomonas aeruginosa [1]) is on record?
Answer: 18.4%

Question: And the Activity [2]?
Answer: 1.56 µM

Question: What about the Activity [3] of the same compound?
Answer: 0.97 µM

Question: What about the inhibition at 2.5 µM (Pseudomonas aeruginosa [4]) of the same compound?
Answer: -8.67%

Question: And the inhibition [5]?
Answer: Dose-dependent effect

Question: And the inhibition [6]?
Answer: Dose-dependent effect

Question: What about the inhibition at 20 µM (Pseudomonas aeruginosa [7]) of the same compound?
Answer: 40%

Question: What about the survival at 20 µM (Pseudomonas aeruginosa [8]) of the same compound?
Answer: 89.9%

Question: And the “growth inhibition (GI)” value [9]?
Answer: Non-Toxic

Question: What about the Activity [10] of the same compound?
Answer: Dose-dependent effect

Question: And the survival at 20 µM (Pseudomonas aeruginosa [11])?
Answer: 96.4%

Question: And the pFe3+ [12]?
Answer: 20.6

Question: And the Activity (Pseudomonas aeruginosa [13])?
Answer: Dose-dependent effect

Question: What about the inhibition at 10 µM (Pseudomonas aeruginosa [14]) of the same compound?
Answer: 30.4%

Question: And the inhibition [15]?
Answer: inactive

Question: And the inhibition at 20 µM (Pseudomonas aeruginosa [16])?
Answer: 68.7%

Question: What about the Activity (Pseudomonas aeruginosa [17]) of the same compound?
Answer: >25%

Question: And the inhibition (Pseudomonas aeruginosa [18])?
Answer: inactive

Question: And the inhibition at 20 µM (Pseudomonas aeruginosa [19])?
Answer: 23.2%

Question: And the Activity (Vero)?
Answer: Non-Toxic

Question: What about the Activity [20] of the same compound?
Answer: inactive
